Measurements as given in ChEMBL document CHEMBL1949587 (Bioorg Med Chem, 2012).
≈ marks a conversion by molar mass, not a printed value. Calls of active or inactive are those of the source. The calls are words filed in the database; no cut-off is given here.

What was measured:
HUVEC [1] = test: Antiangiogenic activity in HUVEC assessed as inhibition of VEGF-induced cell proliferation after 4 days; format: functional, cell-based; details: Homo sapiens, 96 h
Summary of the method: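 HUVECs maintained in RPMI1640 with 10% FCS, 50 μg/mL heparin and ECGS, then seeded at 3000 cells/well in RPMI1640 with 5% FCS and 20 ng/mL VEGF, with compound at serially diluted concentrations. Incubated at 37 °C, 5% CO₂. Read-out is Cell Counting Kit-8, absorbance at 450 nm. Inhibition = (1−T/C)×100 against untreated control.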

HCT-116 = test: Antiproliferative activity against human HCT116 cells; format: cell-based
HUVEC [2] = test: Selectivity ratio of IC50 for human HCT116 cells to IC50 for HUVEC cells
Calu-6 [3] = test: Antitumor activity against human Calu6 cells xenografted in BALB/c mouse assessed as tumor growth inhibition at 80 mg/kg, po qd for 11 days; format: functional, organism-based; design: dose 80 mg/kg
Summary of the method: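 Female Balb/c nude mice carried s.c. flank Calu-6 xenografts, 5.0×10⁶ cells in Hanks' solution. At 200 mm³, mice were randomized into 4 groups (n = 5): vehicle, 150 mg/kg, sunitinib 80 mg/kg, or both. Each group dosed orally once daily for 11 days. Volume = 1/2 × long × short². Inhibition from volume change against control.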

[4] = Toxicity in human Calu6 cells xenografted po dosed BALB/c mouse assessed as body weight change administered qd for 11 days; details: in vivo
[5] = Clearance in mouse liver microsome at 5 uM after 60 mins by LC-MS/MS analysis; format: ADME; details: liver microsomes, read-out: CLH
Summary of the method: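 Test compound at 5 µM incubated with mouse liver microsomes, 1.0 mg protein/mL, in 50 mM potassium phosphate pH 7.4 at 37 °C. Started by adding NADPH generating system (glucose 6-phosphate 3.2 mM, β-NADP 2.6 mM, MgCl2 6.5 mM). Substrate depletion measured against internal standard. Intrinsic clearance is the first-order decay constant normalized to protein.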

[6] = Solubility of the compound in fasted state simulated intestinal fluid at 10 mM after 2 hrs by HPLC-UV analysis; format: physicochemical
Summary of the method: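 Triplicate samples made from 10 mM DMSO stocks. DMSO evaporated (1 h), residue dissolved in FaSSIF and shaken 2 h. Solutions filtered, filtrate analysed by UV or HPLC-UV against a four-point calibration curve from the stocks. Result in µg/mL.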

[7] = target: Vascular endothelial growth factor receptor 2 (Homo sapiens, UniProt P35968); test: Inhibition of VEGFR2
Vascular endothelial growth factor receptor 2, sequence (P35968 whole entry): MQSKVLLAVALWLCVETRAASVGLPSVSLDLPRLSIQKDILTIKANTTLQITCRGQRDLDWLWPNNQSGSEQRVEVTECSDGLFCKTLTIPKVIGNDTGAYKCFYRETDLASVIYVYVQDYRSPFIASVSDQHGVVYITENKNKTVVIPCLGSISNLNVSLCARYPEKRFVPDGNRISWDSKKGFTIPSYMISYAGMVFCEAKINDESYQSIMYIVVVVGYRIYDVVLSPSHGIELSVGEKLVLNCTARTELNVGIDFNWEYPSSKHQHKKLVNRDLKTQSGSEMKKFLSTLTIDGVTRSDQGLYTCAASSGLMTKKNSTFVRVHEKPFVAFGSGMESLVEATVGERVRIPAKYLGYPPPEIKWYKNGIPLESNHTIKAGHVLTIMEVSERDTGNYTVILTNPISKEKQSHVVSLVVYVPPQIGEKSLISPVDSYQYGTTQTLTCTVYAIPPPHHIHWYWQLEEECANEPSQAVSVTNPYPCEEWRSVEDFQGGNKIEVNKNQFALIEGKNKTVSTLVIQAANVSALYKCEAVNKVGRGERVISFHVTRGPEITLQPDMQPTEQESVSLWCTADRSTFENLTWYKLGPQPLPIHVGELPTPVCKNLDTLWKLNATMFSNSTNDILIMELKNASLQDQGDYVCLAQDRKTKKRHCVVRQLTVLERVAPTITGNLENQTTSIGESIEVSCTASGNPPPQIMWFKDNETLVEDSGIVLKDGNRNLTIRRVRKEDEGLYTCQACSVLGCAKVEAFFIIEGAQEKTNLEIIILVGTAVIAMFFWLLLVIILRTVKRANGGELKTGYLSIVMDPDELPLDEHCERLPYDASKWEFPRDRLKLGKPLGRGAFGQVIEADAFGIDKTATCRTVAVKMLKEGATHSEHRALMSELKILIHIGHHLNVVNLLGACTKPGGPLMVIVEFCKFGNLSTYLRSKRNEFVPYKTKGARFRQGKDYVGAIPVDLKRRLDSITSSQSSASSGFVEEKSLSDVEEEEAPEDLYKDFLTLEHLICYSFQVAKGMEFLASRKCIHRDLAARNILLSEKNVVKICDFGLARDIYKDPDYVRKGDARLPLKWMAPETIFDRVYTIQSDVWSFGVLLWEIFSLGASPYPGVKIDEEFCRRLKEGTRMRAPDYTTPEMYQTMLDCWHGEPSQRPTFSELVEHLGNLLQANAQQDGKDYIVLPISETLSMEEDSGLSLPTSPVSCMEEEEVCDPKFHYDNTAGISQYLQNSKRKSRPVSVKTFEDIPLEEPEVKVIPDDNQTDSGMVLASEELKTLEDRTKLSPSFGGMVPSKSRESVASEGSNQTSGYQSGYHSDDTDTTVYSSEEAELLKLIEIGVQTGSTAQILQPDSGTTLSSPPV

Calu-6 [8] = test: Antitumor activity against human Calu6 cells xenografted in BALB/c mouse assessed as tumor growth inhibition at 600 mg/kg, po for 11 days relative to control; format: functional; details: Calu-6, 264 h, read-out: TGI
Summary of the method: (§1)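 Calu-6 cells in Hanks' balanced salt solution implanted s.c. in the flank of female Balb/c nude mice, 5.0×10⁶ per mouse. Oral dosing once daily for 11 days, starting at tumor volume 150 mm³. Volume = 1/2 × long × short². Tumor growth inhibition taken from change in volume of the treated group against change in controls.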

Calu-6 [9] = test: Antiangiogenic activity in human Calu6 cells xenografted in BALB/c mouse assessed as microvessel density reduction at 300 mg/kg, po after 11 days by immunohistochemical staining method; format: functional; design: scale not given: the % may be the effect or the level left
Summary of the method: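 Female Balb/c nude mice given Calu-6 cells s.c. in the flank, 5.0×10⁶ cells per mouse. Dosing was oral, once daily for 11 days, starting once tumors reached 150 mm³. Tumors taken 24 h after the last dose and frozen-sectioned from the mid-portion. Vessels stained with anti-mouse CD31 and counted by image analysis. Density decrease expressed against control.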

Calu-6 [10] = test: Antitumor activity against human Calu6 cells xenografted in BALB/c mouse assessed as tumor growth inhibition at 300 mg/kg, po for 11 days relative to control; format: functional; details: Calu-6, 264 h, read-out: TGI; summary of the method: as §1
[11] = Lipophilicity, log D of the compound at pH 7; format: physicochemical; details: buffer
[12] = dose 600 mg/kg, in the assay text read “600 mg/kg” for “300 mg/kg”

SMILES | IC50 (HCT-116) | microsomal CLint at 5 µM [5] | IC50 (HUVEC [1]) | Ratio IC50 (HUVEC [2]) | also measured
COc1ccc(C(N)=O)cc1/C=C/c1ccccc1C | 11 µM |  | 2.3 µM | 4.8 | 
CCN(CC)CCNC(=O)c1c(C)[nH]c(/C=C2\C(=O)Nc3ccc(F)cc32)c1C [SUNITINIB] |  |  |  |  | TGI (Calu-6 [3]): Active; MTD at 264 h [4]: 80 mg/kg
COc1ccc(C(N)=O)cc1/C=C/c1ccc(F)cc1 | 24 µM |  | 2.1 µM | 11 | 
COc1ccc(C(=O)NCCO)cc1/C=C/c1ccc(Cl)cc1 | 17 µM | 73 µL/min/mg | 0.91 µM | 19 | solubility at 2 h, 10000 µM [6]: 16 µg/mL (≈ 48.2 µM)
COc1ccc(C(N)=O)cc1COc1ccc(Cl)cc1 | > 50 µM | 97 µL/min/mg | 0.66 µM | >75 | IC50 [7]: > 50 µM; inhibition in vivo at 600 mg/kg (Calu-6 [8]): 62%; Activity (Calu-6 [9]; [12]): 27%
COc1ccc(C(N)=O)cc1/C=C/c1ccc(C(C)(C)C)cc1 | 20 µM |  | 0.37 µM | 54 | 
COC(=O)c1ccc(OC)c(COc2ccc(Cl)c(C)c2)c1 | 23 µM |  | 2.3 µM | 10 | 
COc1ccc(C(N)=O)cc1/C=C\c1ccc(Cl)cc1 | 29 µM | 544 µL/min/mg | 2.9 µM | 10 | solubility at 2 h, 10000 µM [6]: 137 µg/mL (≈ 476 µM)
COc1ccc(C(N)=O)cc1/C=C/c1ccccc1 | 36 µM |  | 2.4 µM | 15 | 
COc1ccc(/C=C/c2cc(C(N)=O)ccc2OC)cc1 | 19 µM |  | 8.8 µM | 2.2 | 
Cc1cc(OCc2cccc(C#N)c2)ccc1Cl | 45 µM |  | 11 µM | 4.1 | 
COc1ccc(C(N)=O)cc1/C=C/c1cccc(C#N)c1 | 19 µM |  | 49 µM | 0.4 | 
CNC(=O)c1ccc(OC)c(/C=C/c2ccc(Cl)cc2)c1 | 16 µM | 331 µL/min/mg | 0.19 µM | 84 | solubility at 2 h, 10000 µM [6]: 24 µg/mL (≈ 79.5 µM)
COc1ccc(C(N)=O)cc1/C=C/c1cccc(F)c1 | > 50 µM |  | 8.3 µM | >6 | 
COc1ccc(C(=O)NCC(O)CO)cc1/C=C/c1ccc(Cl)cc1 (stereo not given) | 12 µM | 10 µL/min/mg | 0.4 µM |  | solubility at 2 h, 10000 µM [6]: 317 µg/mL (≈ 876 µM)
COc1ccc(C(=O)NC(CO)CO)cc1/C=C/c1ccc(Cl)cc1 | 14 µM | 8 µL/min/mg | 1.5 µM | 9.3 | solubility at 2 h, 10000 µM [6]: 251 µg/mL (≈ 694 µM)
COc1ccc(C(N)=O)cc1/C=C/c1ccc(Cl)cc1 | 7.1 µM | 110 µL/min/mg | 0.087 µM | 82 | inhibition in vivo at 300 mg/kg (Calu-6 [10]): 71%; logD [11]: 4; IC50 [7]: > 50 µM; solubility at 2 h, 10000 µM [6]: 16 µg/mL (≈ 55.6 µM); Activity (Calu-6 [9]; dose 300 mg/kg): 60%
COc1ccc(C(C)=O)cc1COc1ccc(Cl)cc1 | 39 µM |  | 1.2 µM | 33 | 
CN(C)CCOc1ccc(C(N)=O)cc1/C=C/c1ccc(Cl)cc1 | 4.9 µM | 288 µL/min/mg | 8.4 µM | 0.6 | solubility at 2 h, 10000 µM [6]: 109 µg/mL (≈ 316 µM)

Second part, led by results:

IC50 (HCT-116) | microsomal CLint at 5 µM [5] | SMILES | IC50 (HUVEC [1]) | Ratio IC50 (HUVEC [2]) | also measured
> 10 µM |  | COc1ccc(C(N)=O)cc1/C=C/c1ccc(Cl)cc1F | 1.7 µM | >5.9 | 
22 µM |  | COc1ccc(C(N)=O)cc1/C=C/c1ccc(Br)cc1 | 0.56 µM | 39 | 
> 50 µM |  | COc1ccc(C#N)cc1COc1ccc(Cl)c(C)c1 | 1.5 µM | >33 | 
15 µM |  | COc1ccc(C(N)=O)cc1/C=C/c1cccc(Cl)c1 | 24 µM | 0.6 | 
> 50 µM | 16 µL/min/mg | COc1ccc(C(N)=O)cc1C(=O)Nc1ccc(Cl)cc1 | 5.5 µM | >9 | solubility at 2 h, 10000 µM [6]: 5 µg/mL (≈ 16.4 µM)
> 50 µM | 83 µL/min/mg | CCCOc1ccc(C(N)=O)cc1/C=C/c1ccc(Cl)cc1 | 1.3 µM | 38 | solubility at 2 h, 10000 µM [6]: 4 µg/mL (≈ 12.7 µM)
15 µM | 187 µL/min/mg | CCNC(=O)c1ccc(OC)c(/C=C/c2ccc(Cl)cc2)c1 | 0.16 µM | 94 | solubility at 2 h, 10000 µM [6]: 9 µg/mL (≈ 28.5 µM)
24 µM |  | COc1ccc(C(C)=O)cc1COc1cccc(C)c1 | 2.8 µM | 8.6 | 
1.7 µM | 123 µL/min/mg | CCOc1ccc(C(N)=O)cc1/C=C/c1ccc(Cl)cc1 | 0.19 µM | 8.9 | solubility at 2 h, 10000 µM [6]: 10 µg/mL (≈ 33.1 µM)
22 µM |  | COc1ccc(C(N)=O)cc1/C=C/c1ccc([N+](=O)[O-])cc1 | 4.7 µM | 4.7 | 
> 50 µM |  | COc1ccccc1/C=C/c1cc(C(N)=O)ccc1OC | 5.7 µM | >8.8 | 
16 µM |  | COc1ccc(C(N)=O)cc1/C=C/c1ccc(C#N)cc1 | 3.1 µM | 5.2 | 
11 µM |  | COc1ccc(C(N)=O)cc1/C=C/c1ccc(Cl)c(Cl)c1 | 0.56 µM | 20 | 
> 50 µM |  | COc1ccc(C(=O)O)cc1COc1ccc(Cl)c(C)c1 | > 50 µM |  | 
34 µM |  | COc1ccc(C(C)=O)cc1COc1ccc(Cl)c(C)c1 | 1.3 µM | 26 | IC50 [7]: > 50 µM; inhibition in vivo at 600 mg/kg (Calu-6 [8]): 34%; Activity (Calu-6 [9]; [12]): 15%
> 50 µM |  | COc1ccc(C(N)=O)cc1/C=C/c1ccccc1Cl | 23 µM | 2.2 | 
7.5 µM | 251 µL/min/mg | CN1CCN(CCOc2ccc(C(N)=O)cc2/C=C/c2ccc(Cl)cc2)CC1 | 9.5 µM | 0.8 | solubility at 2 h, 10000 µM [6]: 164 µg/mL (≈ 410 µM)
35 µM |  | COc1ccc(C(=O)N(C)C)cc1/C=C/c1ccc(Cl)cc1 | 2.5 µM | 14 | 
38 µM | 247 µL/min/mg | NC(=O)c1ccc(OCCOCCO)c(/C=C/c2ccc(Cl)cc2)c1 | 11 µM |  | solubility at 2 h, 10000 µM [6]: 74 µg/mL (≈ 205 µM)
23 µM |  | COc1ccc(C(N)=O)cc1/C=C/c1cccc(C)c1 | 3.9 µM | 5.9 | 
> 50 µM |  | COc1ccc(C(N)=O)cc1/C=C/c1ccc(Cl)cc1Cl | 2.6 µM | >19 | 
35 µM |  | COc1ccc(C(N)=O)cc1/C=C/c1ccc(C(F)(F)F)cc1 | 0.88 µM | 40 | 
48 µM |  | COc1ccc(C(N)=O)cc1/C=C/c1ccc(C)cc1 | 1.6 µM | 30 | 
43 µM |  | CCc1ccc(OC)c(COc2ccc(Cl)c(C)c2)c1 | 40 µM | 1.1 | 
26 µM |  | COc1ccc(C(N)=O)cc1/C=C/c1ccccc1F | 2 µM | 13 | 
36 µM |  | COc1ccc(C(N)=O)cc1/C=C/c1ccccc1OC(F)(F)F | 8.9 µM | 4 | 
> 50 µM | 414 µL/min/mg | COc1ccc(C(N)=O)cc1COc1ccc(Cl)c(C)c1 | 0.64 µM | >78 | IC50 [7]: > 50 µM; inhibition in vivo at 600 mg/kg (Calu-6 [8]): 14%; Activity (Calu-6 [9]; [12]): 0%
